Screens deposited in PubChem by several laboratories.
NTR1 agonist: agonists of human neurotensin receptor NTR1; P30989; NTR1-U2OS beta-arrestin-GFP spot imaging, agonist mode; activation, % at 20 µM; hit rate 0.17% among 330,000; AID 493036;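 active = activation at or above 40% of the spot to cytoplasm intensity ratio, with at least 20 cells analyzed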;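 note: 0% = DMSO without peptide and 100% = 100 nM NTR1 peptide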
Target sequence (P30989 whole entry, looked up): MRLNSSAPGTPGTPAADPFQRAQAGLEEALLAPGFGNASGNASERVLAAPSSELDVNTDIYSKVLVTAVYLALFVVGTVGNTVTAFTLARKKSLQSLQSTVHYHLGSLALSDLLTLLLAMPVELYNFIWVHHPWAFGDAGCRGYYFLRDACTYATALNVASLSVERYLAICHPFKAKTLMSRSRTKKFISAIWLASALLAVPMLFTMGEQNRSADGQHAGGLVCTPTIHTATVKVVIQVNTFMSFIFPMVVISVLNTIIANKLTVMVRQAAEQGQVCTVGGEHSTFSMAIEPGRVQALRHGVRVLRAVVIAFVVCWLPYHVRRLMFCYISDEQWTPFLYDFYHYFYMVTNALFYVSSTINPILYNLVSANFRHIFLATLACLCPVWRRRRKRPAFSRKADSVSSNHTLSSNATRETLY
Arr AP2 block: human beta-arrestin and AP2 interaction inhibition; FITC-arrestin peptide / GST-AP2 beads, flow cytometry; AP2 beta2 appendage carries R879A mutation; inhibition, % at 10 µM; hit rate 0.31% among 340,000; AID 504490;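 active = inhibition above a set limit, near 3 SD of compounds lacking own fluorescence, cut at about 54% in these data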;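 note: plate controls were DMSO wells for no effect and 5 µM unlabelled arrestin peptide for full effect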
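System: GST-AP2 R879A glutathione beads | Also added: FITC-arrestin peptide, 50 nM | Times: 12 min plus 1 h, RT | Signal: Bead flow cytometry, FITC channel | Buffer or medium: PBS with 0.05% Tween 20 and 0.1% BSA | Read-out basis: Percent drop in bead-associated FITC signal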
Beta2AR agonist: agonists of human beta-2 adrenergic receptor inducing internalization; Am2.2-beta2AR cells, FAP receptor internalization, flow cytometry; response, % (concentration not given with the values); hit rate 0.43% among 340,000; AID 504454;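 active = response above a set limit, near 3 SD of response in nonfluorescent compounds, cut at about 42% in these data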
Lipid droplet: modulators of hepatic lipid droplet formation. AML12 mouse hepatocytes, oleate lipid droplets, BODIPY imaging. inhibition, % at 6.5 µM. hit rate 0.4% among 240,000. AID 1656;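 active = lipid droplet intensity inhibited by at least 50%, with more than 500 cells counted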
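Material – AML12 mouse liver cells · Also added – oleate loading, 100 µM · Compound dosing – 6.5 µM single-point dosing · Times – overnight treatment with compound plus oleate · Measured by – fluorescence imaging, 20x objective, two fields per well · Read-out – percent inhibition of filter-corrected integrated lipid droplet intensity per well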
H9c2 TAG inh: inhibitors of triacylglycerol accumulation; hit rate 0.66% among 230,000; H9c2 cells, Nile Red lipid (TAG) fluorescence; cells loaded with 200 µM oleic acid; inhibition, % at 12.5 µM;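 active = pattern-corrected inhibition of lipid staining of at least 50% with the nuclear-stain viability signal not falling by more than 50%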;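 note: 0% = DMSO wells and 100% = triacsin C control wells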
GRK2 inh: inhibitors of human GRK2 displacing RNA aptamer; bead flow cytometry, FAM-aptamer displacement from GRK2; inhibition of aptamer binding, % at 10 µM; hit rate 0.59% among 330,000;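 active = inhibition of aptamer binding above 40%, roughly 3 SD of noise, on plates passing a quality check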;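 note: median bead fluorescence of bound FAM aptamer so fluorescent compounds give negative values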
GRK2 CP1: confirmation of human GRK2 inhibitors displacing RNA aptamer. aptamer displacement, % at 10 µM. AID 504451. hit rate 4% among 2,000. bead-bound GRK2, FAM-aptamer displacement, flow cytometry. shares compounds with GRK2 inh;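 active = aptamer displacement above 40%, near three times the noise of non-fluorescent compounds, on plates passing quality checks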;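 note: negative values mostly reflect intrinsic compound fluorescence rather than true enhancement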
FAM quench CP1: counter-screen for GRK2 aptamer inhibitors: fluorescent aptamer quenchers; Carboxyfluorescein RNA aptamer on beads, flow cytometry quenching; stronger effect = lower value; shares compounds with GRK2 inh; AID 504580; fluorescence response (% of DMSO), % at 10 µM; 2,000 tested, under 10 active;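 active = compounds that quench the bead-bound fluorescent RNA probe, cutting fluorescence to under half of the solvent control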;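 note: counterscreen run without GRK2 so only probe quenching by compound is measured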
GRK2 confirm 2: human GRK2 inhibition confirmation, cherry pick 2; shares compounds with GRK2 inh; bead-bound GRK2, FAM-aptamer displacement, flow cytometry; inhibition of aptamer binding, % at 10 µM; 360 tested, under 10 active; AID 504782;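 active = inhibition of aptamer binding above 40%, about triple the noise seen with nonglowing compounds, on plates passing quality control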;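 note: negative values mostly come from compounds that fluoresce themselves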
FAM quench SP: quenches fluorescent RNA aptamer, GRK2 hit artifact. shares compounds with GRK2 inh. carboxyfluorescein RNA aptamer beads, flow cytometry quenching; stronger effect = lower value. fluorescence response vs DMSO, % at 10 µM. 360 tested, under 10 active. AID 588494;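 active = response vs DMSO under 50%, meaning signal dropped by over half, treated as fluorescence quencher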;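 note: labelled aptamer on streptavidin beads without GRK2 as a quench counter-screen; 100% = bead fluorescence of DMSO wells and lower means quenching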
Starred values were filed as active, the others as inactive; · = not tested or not shown. This is a sample that favours compounds with a hit; in the whole collection about 2% have one here.

SMILES	NTR1 agonist	Arr AP2 block	Beta2AR agonist	Lipid droplet	H9c2 TAG inh	GRK2 inh	GRK2 CP1	FAM quench CP1	others
NS(=O)(=O)c1ccc(NC(=O)CN2CCN(S(=O)(=O)/C=C/c3ccccc3)CC2)cc1	0	40	2	-13	2	54*	6	101
CCOC(=O)c1c(NC(=O)CSc2ncnc3ccccc23)sc(C(C)=O)c1C	2	8	1	-17	-4	0	·	·
CC(C(=O)Nc1ccccn1)N1C(=O)c2ccccc2S1(=O)=O (configuration not stated)	0	-26	-4	·	-5	0	·	·
COc1ccc(C(=O)Nc2c(O)ccc3ccccc23)cc1OC	0	-4	2	·	9	1	·	·
COC(=O)[C@@H](Cc1ccccc1)N(Cc1ccccc1)S(=O)(=O)N(Cc1ccccc1)[C@H](Cc1ccccc1)C(=O)OC	-1	-5	3	·	12	8	·	·
COC(=O)c1ccc(OC(=O)CS(=O)c2ccccc2[N+](=O)[O-])cc1 (configuration not stated)	-1	46	6	-4	·	2	·	·
COc1cc(OC)cc(C(=O)Nc2ncn[nH]2)c1	-2	-5	-1	·	-6	77*	-5	101
CC(=O)Nc1ccc2nc3c(=O)n(C)c(=O)n(C)c3nc2c1	3	-2	-169	11	-1	42*	20	78
CC(N)c1csc(NC(=O)c2cc(C(C)(C)C)nn2Cc2ccccc2)n1 (configuration not stated)	·	·	·	·	28	·	·	·
O=C(Nc1cc(C(F)(F)F)ccc1-n1cncn1)c1ccc(F)cc1Cl	-1	-6	-1	·	-8	2	·	·
COc1ccccc1C=NNC(=O)c1ccncc1	·	-1	8	·	-1	·	·	·
O=C(CC(Cc1ccccc1)C(=O)O)Nc1ccc(Cl)c(Cl)c1 (configuration not stated)	9	1	3	-9	·	99*	-2	100
O=S(=O)(c1ccc(-c2nnc(SCc3ccccc3)o2)cc1)N1CCCC1	6	-6	-8	·	16	0	·	·
CCC1Sc2ccccc2N(CC(=O)NCCC(C)C)C1=O (configuration not stated)	0	9	0	·	·	34	-2	104
COC(=O)c1c[nH]c2c1-c1cc(C(=O)OCc3ccccc3)n(S(=O)(=O)c3ccc(C)cc3)c1C(=O)C2=O	·	-6	-7	·	90	·	·	·
Cc1ccc(C)c(NC(=O)c2cnn3ccccc23)c1	-2	-2	-13	·	7	28	-1	101
Cc1nnc(Nc2ccc(C(=O)NCCO)cc2)c2ccccc12	-1	2	-11	·	3	49*	0	98
CC(Oc1ccccc1Cl)C(=O)N1CCCN(C)CC1 (configuration not stated)	0	2	5	3	-10	1	·	·
COc1ccc(-c2nc(CS(=O)(=O)CC(=O)NCc3ccc4c(c3)OCO4)c(C)o2)cc1	-1	-15	-1	-7	·	0	·	·
Cn1c(SCc2nnc(-c3ccccc3Br)o2)nc2sc3c(c2c1=O)CCC3	1	-4	-5	·	·	0	·	·	GRK2 confirm 2=23;FAM quench SP=100
O=C(Cn1c(=O)cnc2ccccc21)N1CCN(S(=O)(=O)c2cccc([N+](=O)[O-])c2)CC1	-1	30	3	·	4	0	·	·
COc1ccc(/C=C2\SC(=O)N(CC(=O)NN3CCN(C)CC3)C2=O)cc1OC	1	-4	-3	-27	-15	3	·	·
CC1CC(C)CN(S(=O)(=O)N2CCCC(C(=O)NCc3ccccc3Cl)C2)C1 (configuration not stated)	3	19	1	-1	·	0	-5	92
COc1ccc(C(=O)N/C(=C\c2ccccc2)C(=O)Nc2cccc(C(=O)O)c2)cc1	0	-11	-6	18	·	90*	1	105
Cc1cc(C)n2nc(SCC(=O)NC(=O)c3ccccc3)nc2n1	-1	9	4	·	4	2	·	·
SMILES	NTR1 agonist	Arr AP2 block	Beta2AR agonist	Lipid droplet	H9c2 TAG inh	GRK2 inh	GRK2 CP1	FAM quench CP1	others
COc1ccc(CNC(=O)c2cccc(NC(=O)c3ccccc3)c2)cc1	0	16	-1	5	-25	2	3	104
Cn1c(N2CCN(C(=O)Nc3ccc(F)cc3)CC2)nc2ccccc21	1	10	-3	27	-8	3	·	·
O=C(N/N=C/c1c(O)ccc2ccccc12)c1cccnc1	1	13	15	-4	·	0	·	·
CC(C)c1nnc(NC(=O)CCS(=O)(=O)c2ccccc2)s1	0	20	-2	-12	·	0	-2	113
O=C1c2c(Cl)c(Cl)c(Cl)c(Cl)c2C(=O)N1c1nccs1	·	7	1	·	-2	·	·	·
O=C(O)Cn1cc(/C=C/[N+](=O)[O-])c2ccccc21	1	0	3	4	4	5	·	·
CCOc1ccccc1NC(=O)C1CCCC1	·	-7	0	·	·	·	·	·
CN(c1ccccc1)S(=O)(=O)c1ccc(Cl)c(C(=O)NCc2ccccc2CN2CCCC2)c1	3	18	-3	·	21	0	·	·
NNC(=O)c1ccc(N2CCc3ccccc32)c([N+](=O)[O-])c1	0	-7	-3	10	-21	19	·	·
CN(C)c1ccc(-c2cc3ccccc3c(=O)o2)cc1	5	8	-3	·	-2	1	·	·
CCOc1ccc(N=Nc2c(C)[nH]n(-c3ccccc3)c2=O)cc1	1	-9	11	48	28	0	·	·
Cc1sc2ncnc(NCCCO)c2c1C	0	14	-8	·	4	29	-2	103
C[N+]1(C)CCC(=C(c2ccccc2)c2ccccc2)CC1	-1	12	-5	·	-17	0	·	·
CCOc1ccc(NC(=O)CN(C)C(=O)c2ccc(COc3ccccc3)cc2)cc1OCC	1	29	3	·	-3	33	-3	95
COc1ccc([C@H]2Cc3cccc(O)c3C(=O)O2)cc1O	0	-5	7	·	1	85*	-2	104
CC[C@@H](C)[C@@H]1CN([C@@H](C)CN2CCC[C@H]2CN2C(N)=NC[C@H]2CC(C)C)C(=N)N1CCc1ccc(Cl)c(Cl)c1	-2	8	5	·	-6	84*	·	·	GRK2 confirm 2=-81;FAM quench SP=99
CCN1CCN(c2cc(C)c3cc(NC(=S)N(C)Cc4ccccc4)ccc3n2)CC1	0	-17	9	-20	·	1	1	98
